The source of these data is ChEMBL document CHEMBL4732237, “Discovery of 4-alkoxy-2-aryl-6,7-dimethoxyquinolines as a new class of topoisomerase I inhibitors endowed with potent in vitro anticancer activity” (2021).

For one assay, the system named is HCT-116. Kind of assay: Growth inhibition of human HCT-116 cells incubated for 48 hrs by sulforhodamine B assay. Format: functional. In short, it runs like this: (§1)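 NCI five-dose screen covering 0.01–100 µM, prepared as 10-fold or ½-log dilutions from DMSO stock. Cells in RPMI 1640 with 5% FBS were exposed for 48 h at 37 °C after 24 h preincubation. Adherent cells were fixed with TCA (final 10%) and suspension cells were settled before fixing. Stain was SRB, read at 515 nm. GI50 = 50% reduction in net protein increase versus control, with Tz taken at drug addition.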

For a further assay, the system named is HCT-29. Kind of assay: Growth inhibition of human […] cells incubated for 48 hrs by sulforhodamine B assay. Format: functional. In short, it runs like this: as §1
The subject of a further assay is SF-539. Put plainly: Growth inhibition of human SF-539 cells incubated for 48 hrs by sulforhodamine B assay. Format: functional. In outline: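 NCI five-dose screen (0.01–100 µM; five concentrations plus control). Cells grown in RPMI 1640/5% FBS/2 mM L-glutamine and preincubated 24 h, with time-zero plates TCA-fixed. Drug exposure 48 h at 37 °C, followed by SRB protein staining and reading at 515 nm. GI50 is the concentration at [(Ti-Tz)/(C-Tz)]×100 = 50.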
In general terms: The SRB assay estimates cell density from bound dye.

For the next assay, the system named is 786-0. Kind of assay: Growth inhibition of human 786-0 cells incubated for 48 hrs by sulforhodamine B assay. It counts as functional. In outline:
as §1

Assay [1] addresses T1, DNA topoisomerase 1 (Homo sapiens) (UniProt P11387).
T1 sequence (whole entry): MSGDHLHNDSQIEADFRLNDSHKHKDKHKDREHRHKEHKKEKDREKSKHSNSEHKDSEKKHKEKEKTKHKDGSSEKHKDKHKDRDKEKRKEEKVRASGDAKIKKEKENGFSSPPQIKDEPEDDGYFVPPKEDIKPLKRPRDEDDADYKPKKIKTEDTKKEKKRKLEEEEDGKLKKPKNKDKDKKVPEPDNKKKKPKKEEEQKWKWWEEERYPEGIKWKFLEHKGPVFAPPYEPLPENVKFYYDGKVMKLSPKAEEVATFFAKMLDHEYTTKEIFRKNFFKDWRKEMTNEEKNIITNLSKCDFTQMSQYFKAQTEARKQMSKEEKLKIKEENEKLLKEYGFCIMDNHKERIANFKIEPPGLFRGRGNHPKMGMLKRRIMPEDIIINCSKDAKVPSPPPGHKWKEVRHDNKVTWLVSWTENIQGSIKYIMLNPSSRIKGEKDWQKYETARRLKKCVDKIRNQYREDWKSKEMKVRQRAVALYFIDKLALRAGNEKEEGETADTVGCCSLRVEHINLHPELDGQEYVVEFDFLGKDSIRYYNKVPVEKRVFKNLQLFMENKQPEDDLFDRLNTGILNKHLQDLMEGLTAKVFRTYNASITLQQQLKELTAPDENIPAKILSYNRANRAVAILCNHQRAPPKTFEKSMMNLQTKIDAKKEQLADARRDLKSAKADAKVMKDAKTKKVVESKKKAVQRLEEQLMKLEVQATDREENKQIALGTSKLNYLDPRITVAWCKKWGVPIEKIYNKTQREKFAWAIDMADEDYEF
Put plainly: Inhibition of recombinant human TOPO1 assessed as TOP1-DNA cleavage complexes at 1 uM using 3'-[32-P]-117 labeled bp DNA as substrate incubated for 30 mins by SDS-PAGE analysis relative to control.

The nature of assay [2]: Growth inhibition of human leukemia cell line incubated for 48 hrs by sulforhodamine B assay. Format: functional. The note with it: leukaemia cell line. In short, it runs like this: (§2)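 NCI-60 five-dose screen. Cells in RPMI 1640 with 5% FBS and 2 mM L-glutamine were plated at 5000–40,000 cells/well and preincubated 24 h at 37 °C, 5% CO2. Drugs in DMSO were given at five serial 10-fold or ½-log dilutions for 48 h. Adherent cells fixed with 10% TCA (final); suspension cells fixed after settling. SRB stained; A515. GI50 from [(Ti-Tz)/(C-Tz)]x100 = 50.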

A short description of assay [3]: Growth inhibition of human Non-small cell lung cancer cell line incubated for 48 hrs by sulforhodamine B assay. Format: functional. In outline: as §2
For a further assay, the system named is Colon cancer cell line. Put plainly: Growth inhibition of human colon cancer cell line incubated for 48 hrs by sulforhodamine B assay. It counts as functional. In short, it runs like this: as §2
Another assay concerns CNS carcinoma cell. Put plainly: Growth inhibition of human CNS carcinoma cell incubated for 48 hrs by sulforhodamine B assay. Format: functional. In outline:
as §2

In the next assay the test system is Melanoma cell line. Put plainly: Growth inhibition of human Melanoma cell line incubated for 48 hrs by sulforhodamine B assay. Format: functional. In outline: as §2
Another assay relates to Ovarian cancer cell line. Kind of assay: Growth inhibition of human Ovarian cancer cell line incubated for 48 hrs by sulforhodamine B assay. Format: functional. In outline:
as §2

Assay [4] is described as follows: Growth inhibition of human Renal cancer cell line incubated for 48 hrs by sulforhodamine B assay. It counts as functional. In outline: as §2
Assay [5] can be described thus: Growth inhibition of human Prostate tumor cell line incubated for 48 hrs by sulforhodamine B assay. It counts as functional. In outline: as §2
Assay [6] is described as follows: Growth inhibition of human Breast cancer cell line incubated for 48 hrs by sulforhodamine B assay. Format: functional. In outline: as §2

Broadly, the GI50 is the concentration at which growth is held to half of that of the control. What is called inhibition is the percentage by which the read-out fell short of the control. With `COc1cc2nc(-c3ccc(Cl)cc3)cc(OCCCN3CCCCC3)c2cc1OC`, the GI50 with HCT-116 was determined as 0.828 µM; in the assay with HCT-29, 0.492 µM; in the assay on SF-539 it was 2.57 µM; in the assay on 786-0, 2.62 µM. Moreover, in assay [1], the inhibition amounted to 20%.
In general, LC50 refers to the concentration lethal to half of the exposed cells or organisms. Low values mean a more lethal substance, high ones a less lethal substance. Broadly, the TGI is the concentration at which net growth stops. The low end stands for more potent growth arrest, the high end for less potent growth arrest. For the molecule `COc1cc2nc(-c3ccc(C(F)(F)F)cc3)cc(OCCCN3CCCCC3)c2cc1OC`, the GI50 turned out to be 0.429 µM in the assay on HCT-116, 0.415 µM in the assay on HCT-29, 2.08 µM with SF-539 and 2.17 µM in the assay with 786-0. For the same molecule, the LC50 came out at 74.8 µM in [2]; 40.8 µM in the assay on Colon cancer cell line; 38.8 µM in the assay with CNS carcinoma cell; 65.5 µM in the assay on Ovarian cancer cell line; 43 µM in [6]. Also, the concentration for total growth inhibition (TGI) in assay [2] was 10.3 µM; in [3], 13.8 µM; in the assay on Colon cancer cell line it was 10.3 µM; in the assay on CNS carcinoma cell, 11.9 µM; in the assay on Melanoma cell line, 4.14 µM; in the assay with Ovarian cancer cell line, 19.7 µM. The TGI in assay [4] stood at 11 µM; in assay [5], 13.8 µM; in assay [6], 9.29 µM. For the same molecule, the LC50 (concentration killing 50% of cells) in [3] was determined as 50.6 µM; in assay [5] it was 42.2 µM. In the assay with Melanoma cell line, this molecule showed an LC50 (50% lethal concentration) of 19.9 µM. The molecule further returned an LC50 (concentration giving 50% net cell kill) in assay [4] of 35 µM. The inhibition in [1] came out at 20%.
On to `COc1cc2nc(-c3ccc(C(F)(F)F)cc3)cc(OCCCN3CCOCC3)c2cc1OC`, for which the GI50 with HCT-116 turned out to be 0.583 µM; in the assay on HCT-29, 0.54 µM; in the assay on 786-0 it was 1.76 µM. For the same molecule, the inhibition in assay [1] was 50%.
For the molecule `COc1cc2nc(-c3ccc(Cl)cc3)cc(OCCCN3CCC(O)CC3)c2cc1OC`, the GI50 was determined as 1.44 µM with HCT-116, 0.7 µM with HCT-29, 2.28 µM in the assay on SF-539 and 3.31 µM with 786-0. Besides, the inhibition in [1] was determined as 20%.
Regarding `COc1cc2nc(-c3ccc(Cl)cc3)cc(OCCCN3CCCC3)c2cc1OC`, the GI50 with HCT-116 stood at 0.699 µM; with HCT-29, 0.454 µM; in the assay with SF-539, 2.44 µM; with 786-0, 2.78 µM. Moreover, the LC50 in assay [2] came out at 32 µM; in the assay with Colon cancer cell line, 39.1 µM; with CNS carcinoma cell it was 33.5 µM; in the assay on Ovarian cancer cell line, 55.1 µM; in assay [6], 29.6 µM. For the same molecule, the TGI in assay [2] was determined as 4.99 µM; in assay [3], 10.4 µM; in the assay with Colon cancer cell line, 8.31 µM; with CNS carcinoma cell, 10.1 µM; with Melanoma cell line, 4.26 µM; with Ovarian cancer cell line, 14.8 µM. Besides, the TGI in assay [4] stood at 7.66 µM; in [5], 12.1 µM; in [6] it was 5.8 µM. For the same molecule, the LC50 (concentration killing 50% of cells) came out at 39.7 µM in assay [3] and 39.6 µM in assay [5]. In the assay with Melanoma cell line, this molecule showed an LC50 (50% lethal concentration) of 14.6 µM. For the same molecule, in assay [4], the LC50 (concentration giving 50% net cell kill) came to 28.9 µM. Also, in assay [1], the inhibition amounted to 20%.
Consider `COc1cc2nc(-c3ccc(C(F)(F)F)cc3)cc(OCCCN3CCC(O)CC3)c2cc1OC`, for which the GI50 in the assay with HCT-116 came out at 0.671 µM; with HCT-29, 0.486 µM; in the assay on SF-539, 5.75 µM; in the assay on 786-0, 4.72 µM. For the same molecule, the inhibition in assay [1] is 0%.
On the same counts, the results for `COc1cc2nc(-c3ccc(Cl)cc3)cc(OCCCN3CCOCC3)c2cc1OC` are 1.59 µM, 0.61 µM, 2.99 µM, 1.94 µM and 50%.
Turning to `COc1cc2nc(-c3ccc(C(F)(F)F)cc3)cc(OCCCN3CCCC3)c2cc1OC`, the GI50 in the assay on HCT-116 is 0.456 µM; with HCT-29, 0.446 µM; with SF-539, 1.87 µM; with 786-0, 2.13 µM. Besides, the LC50 in assay [2] was found to be 81.6 µM; in the assay with Colon cancer cell line, 50.4 µM; with CNS carcinoma cell, 44.9 µM; with Ovarian cancer cell line, 81 µM; in [6], 40.8 µM. The TGI stood at 6.17 µM in [2]; 12.7 µM in [3]; 8.07 µM in the assay on Colon cancer cell line; 11.7 µM in the assay with CNS carcinoma cell; 4.08 µM with Melanoma cell line; 28.1 µM with Ovarian cancer cell line. Further, the values for the TGI in assay [4], in [5] and in assay [6] were 10.2 µM, 16.8 µM and 6.8 µM, respectively. In addition, the LC50 (concentration killing 50% of cells) in assay [3] was found to be 57.9 µM; in [5], 89.5 µM. Moreover, the LC50 (50% lethal concentration) with Melanoma cell line was found to be 23.7 µM. In [4], this molecule yielded an LC50 (concentration giving 50% net cell kill) of 40.1 µM. Further, the inhibition in [1] amounted to 0%.
